# Assay outcomes as filed in PubChem BioAssay.
# Jurkat viability – cytotoxicity toward Jurkat T cells, primary screen, cytotoxicity control, cell-based, Jurkat E6.1, 60K MLSMR library; Jurkat E6.1 viability, ATP luminescence, 48 h; inhibition, % at 4 µM; 1.2% of 56,000 active; AID 463, 2006;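 active = inhibition above the mean inhibition of all tested compounds plus 3 SD, cut at about 28% in these data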
# MT1-MMP txn act – MT1-MMP promoter reporter activation – cell-based, luciferase luminescence, primary screen | HT1080 MT1-MMP promoter luciferase reporter, overnight; active compounds read high | activation factor at 10 µM | 0.16% of 86,000 active | AID 750, 2007;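 active = activation factor of at least 2 for MT1-MMP transcription at 10 µM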
# SF1 activator – activators of human SF-1, primary screen, cell-based, CHO-K1, Gal4-SF-1 LBD, luciferase luminescence. activation, % at 10 µM. AID 522, 2006. CHO-K1 Gal4-SF-1 LBD luciferase reporter; % increase over DMSO SF-1-specific signal. 1.9% of 65,000 active;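 active = activation above the mean activation of all tested compounds plus 3 SD, cut at about 50% in these data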
#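 Assay system – CHO-K1 cells with Gal4–hSF-1 LBD chimera plus Gal4-driven luciferase · Quantity – 4,000 cells per well · Times – compound added 1 h post-seeding, 20 h exposure at 37 °C, 5% CO2 · Measured by – luciferase light emission · Benchmarks – DMSO and mock-transfected background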
# HEK293 NFkB inh – inhibitors of PMA/ionomycin-induced NF-kB reporter, primary screen, antigen receptor NF-kB inhibitor project, cell-based, HEK-293 luciferase reporter, luminescence; HEK-293 NF-kB luciferase reporter; inhibition, % at 3 µM; 0.21% of 62,000 active; AID 465, 2006;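 active = inhibition above the mean of all tested compounds plus 3 SD, cut at about 40% in these data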;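 note: 0% = stimulated DMSO wells and 100% = 10 µM reference inhibitor 5653914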
#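 Reagent: PMA plus ionomycin mix as NF-kB-activating stimulus. Assay system: NF-kB luciferase reporter HEK-293 cells. Technique: luminescence from luciferase substrate reagent. Incubation: 1 h compound pre-incubation, 16 h PMA/ionomycin at 37 °C. Benchmarks: DMSO only as uninhibited control, 10 µM reference inhibitor as full inhibition. Repeats: tested once.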
# RORa activator – activators of orphan receptor RORA, primary screen, cell-based, luminescence | Nuclear receptor ROR-alpha (Homo sapiens), P35398 | activation, % at 10 µM | CHO-K1 Gal4-RORA LBD luciferase reporter; percent increase over mock-subtracted basal signal | 1.5% of 65,000 active;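 active = activation above the mean of all tested compounds plus 3 SD, cut at about 49% in these data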;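 note: 0% = DMSO-treated RORA cells and 100% = added signal equal to DMSO minus mock-transfected cells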
# Target sequence (P35398 whole entry, looked up, the tested form may be a part): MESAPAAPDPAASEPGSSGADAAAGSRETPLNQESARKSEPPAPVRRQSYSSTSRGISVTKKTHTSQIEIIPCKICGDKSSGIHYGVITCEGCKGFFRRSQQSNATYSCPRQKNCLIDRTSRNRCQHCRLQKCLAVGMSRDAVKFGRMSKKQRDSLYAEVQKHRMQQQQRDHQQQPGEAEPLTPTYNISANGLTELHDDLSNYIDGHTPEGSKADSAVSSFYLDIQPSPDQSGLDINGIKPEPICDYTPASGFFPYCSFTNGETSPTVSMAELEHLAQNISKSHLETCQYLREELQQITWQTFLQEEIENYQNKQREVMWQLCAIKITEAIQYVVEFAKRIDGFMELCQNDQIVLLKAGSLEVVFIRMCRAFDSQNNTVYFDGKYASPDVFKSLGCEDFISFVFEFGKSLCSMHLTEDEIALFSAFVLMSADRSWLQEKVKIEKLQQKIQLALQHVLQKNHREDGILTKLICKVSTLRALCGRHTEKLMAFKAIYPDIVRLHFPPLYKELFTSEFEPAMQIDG
# Numbers without * were called inactive; / = no result shown. A selection: hits, their analogues and other compounds. The true share with any hit is near 2.8%.
SMILES,Jurkat viability,MT1-MMP txn act,SF1 activator,HEK293 NFkB inh,RORa activator
COc1ccc(-c2noc(-c3cccc(Cl)c3)n2)cc1OC,/,1.4,14,-3,13
Cc1cc(Oc2ccc(C(C)(C)C)cc2)nc(N2CCOCC2)n1,/,1.1,/,/,/
CCCCC(CC)CNC(=O)C1C2C=CC(C2)C1C(=O)O (centres undefined),/,2.1*,/,/,/
Cc1ccc(C2NC(=O)c3c(sc4c3CCN(C)C4)N2)o1 (centres undefined),-4,1.2,-27,-12,3
Cc1noc(C(=O)Nc2ccc3c(c2)OCO3)c1Cl,2,1.5,61*,-12,65*
COC(=O)c1cc2ccsc2n1CC(=O)Nc1cc(C)cc(C)c1,-4,1.2,-29,11,-18
C/C(=N\O)c1ccc2c3ccccc3n(C)c2c1,-3,1.5,54*,5,45
COCCN(CCOC)C(=O)C12CCC(C)(C(=O)C1)C2(C)C (centres undefined),/,1.1,-5,/,-7
CC(C)OCCCNc1ncnc2c1[nH]c1ccccc12,67*,1.5,-40,14,-42
O=C(CCN1CCC(c2ccccc2)C1)c1cccs1 (centres undefined),-2,1,-3,3,16
Cc1c(C(=O)Nc2ccncc2)sc2nc(-c3ccccc3)cn12,20,1,-15,13,-20
O=C(NCc1ccc2c(c1)OCO2)C1CCN(c2ccc(S(=O)(=O)N3CCCC3)cc2)CC1,/,1.1,-22,23,-21
Cc1cc(Cl)ccc1OCC(=O)NC1CCCC1,/,1.3,/,/,/
c1csc(CSc2nnc3sc4ccccc4n23)c1,1,1.6,40,-2,51*
OCCNc1ncnc2c1ncn2Cc1ccccc1,-4,1.2,-6,2,0
COc1cccc(NC(=O)c2nnn(CCc3ccccc3)c2N)c1,6,1.4,84*,-3,53*
O=C(CN1CCN(Cc2ccccc2F)C1=O)NCc1ccco1,/,1.2,/,/,/
FC(F)(F)c1cc(-c2cccs2)nc(-n2cc(Br)cn2)n1,/,1.2,/,/,/
Cc1sc2nc3ccc(N4CCCCC4)nn3c(=O)c2c1C,2,1.5,7,13,24
O=C(Nc1ccccc1)c1cc2ccccc2o1,/,0.6,/,/,/
COc1ccc(Nc2oc(-c3ccc(Cl)cc3)nc2C#N)cc1,/,2.2*,/,/,/
COCc1nnc(NC(=O)c2ccco2)s1,2,1.2,7,8,-15
COc1cc(C)c(Cl)cc1S(=O)(=O)NCc1ccncc1,67*,1,-21,37,-38
CCOc1ccc(-c2nc(C#N)c(NCc3ccc4c(c3)OCO4)o2)cc1,-2,1.3,10,-2,3
Cc1nc(NC(=O)C2CC3CCCC(C2)C3=O)sc1C (centres undefined),1,1.6,54*,10,62*
SMILES,Jurkat viability,MT1-MMP txn act,SF1 activator,HEK293 NFkB inh,RORa activator
Cc1onc(-c2c(F)cccc2Cl)c1C(=O)Nc1sc2c(c1C#N)CCC(C(C)(C)C)C2 (centres undefined),/,0.9,/,/,/
CC(=O)Nc1ccccc1NS(=O)(=O)c1ccc(Cl)cc1,/,1,/,/,/
CC(C)Cn1c(N)c(C(=O)CSc2ccc3c(c2)OCCO3)c(=O)n(C)c1=O,36*,1.1,-69,38,-78
CCOc1ccccc1-c1nc(-c2ccncc2)no1,/,1.3,/,/,/
Cc1cc(C(=O)CSc2nnnn2C)c(C)n1-c1ccc2c(c1)OCCO2,3,1.6,54*,6,36
Cc1cc(-c2ccccc2)nc(=O)[nH]1,-6,1.1,-6,-2,4
O=C(Nc1nc(-c2ccc(S(=O)(=O)N3CCOCC3)cc2)cs1)c1ccccc1,/,1.1,/,/,/
Cc1ccc(C2=Nc3ccccc3NC(C)(c3ccc(C)o3)C2)o1 (centres undefined),-5,1.2,106*,12,53*
COc1ncnc2sc(-c3ccccc3)cc12,6,1.5,51*,-8,28
COCCNC(=O)c1csc2c1CCCC2,4,1.1,10,23,14
O=C(Nc1ccc(N2CCOCC2)c(Cl)c1)C1CCCCC1,2,1.4,47,-19,49*
O=C1CC(c2ccc(F)c(Br)c2)C2=C(CCCC2=O)N1 (centres undefined),2,2.3*,-3,4,-14
COc1cc(NC(=O)c2cc(-c3cccc(O)c3)on2)cc(OC)c1OC,21,1.1,13,2,-1
Cc1cc(C(F)F)nn1CC(=O)N1CCSCC1,/,1.2,/,/,/
O=C(c1ccc2c(c1)OCO2)N1CCc2ccccc2C1,-2,1.8,44,-2,66*
CCCCOC(=O)C1CCCC(C(=O)OCCCC)N1 (centres undefined),-4,1,1,3,-18
COc1cccc2cc(NC(=O)C3CCCCC3)c(=O)oc12,2,/,66*,-45,56*
O=C(NCc1cccs1)c1cc(-c2cccs2)on1,6,1.6,53*,-26,83*
Clc1cc(Cl)c2nc(N3CCCCC3)sc2c1,2,2.1*,61*,-22,24
CCOC(=O)c1[nH]c(C)c(C(=O)Nc2ccc(Cl)cc2)c1C,4,1.2,24,-4,6
Brc1ccc(-c2nc(-c3ccccc3)no2)o1,2,1.3,63*,-45,68*
CCCSc1nnc(NC(=O)Nc2ccc(F)cc2)s1,/,1.2,-15,/,-1
O=C(Nc1nc(-c2nc3ccccc3s2)cs1)C1COc2ccccc2O1 (centres undefined),1,1.5,55*,-5,13
CCOC(=O)N1CCC(Nc2ncnc3c2cnn3-c2ccccc2)CC1,0,1,15,9,1
COP(C)(=O)c1c(C)nn(-c2ccccc2)c1C (centres undefined),/,1.1,5,8,16
SMILES,Jurkat viability,MT1-MMP txn act,SF1 activator,HEK293 NFkB inh,RORa activator
O=C(CSc1ncn(-c2ccccc2)n1)Nc1nc2c(s1)CCCC2,-2,1.2,-1,14,-5
O=C(Nc1ccc(S(=O)(=O)N2CCCc3ccccc32)cc1)C1CCCO1 (centres undefined),-2,1.1,-7,16,2
Cc1nc2ccccc2c(=O)n1/N=C/c1ccccn1,3,1,50*,7,26
O=C(CCSc1ccccc1)N1CCOCC1,3,1.4,52*,-9,32
O=C(COc1ccccc1)NCc1cccs1,/,1.3,/,/,/
CCOC(=O)c1[nH]c2ccc(Br)cc2c1NC(=O)CNC,/,1.3,6,/,13
